Assay [1] addresses T1, Amine oxidase [flavin-containing] A (Rattus norvegicus, UniProt P21396).
T1 sequence (P21396 whole entry): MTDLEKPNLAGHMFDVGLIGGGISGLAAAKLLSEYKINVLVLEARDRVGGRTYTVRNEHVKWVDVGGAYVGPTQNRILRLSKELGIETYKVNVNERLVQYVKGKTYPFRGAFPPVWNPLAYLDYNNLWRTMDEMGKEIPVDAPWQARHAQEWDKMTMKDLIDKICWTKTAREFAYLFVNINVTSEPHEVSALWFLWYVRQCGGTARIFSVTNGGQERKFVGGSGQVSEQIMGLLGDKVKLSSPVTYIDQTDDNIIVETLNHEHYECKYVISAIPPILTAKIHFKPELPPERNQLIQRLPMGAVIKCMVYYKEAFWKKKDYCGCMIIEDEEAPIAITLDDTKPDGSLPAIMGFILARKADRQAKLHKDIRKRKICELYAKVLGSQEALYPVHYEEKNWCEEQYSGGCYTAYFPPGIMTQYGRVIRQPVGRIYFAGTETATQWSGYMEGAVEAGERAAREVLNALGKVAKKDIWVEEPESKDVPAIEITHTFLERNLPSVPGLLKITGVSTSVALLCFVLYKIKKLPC
Kind of assay: Displacement of [3H]-Ro 41-1049 from MAO-A receptor in rat cerebral cortex. In kind it is tissue-based.

Assay [2] deals with T2, Amine oxidase [flavin-containing] B (Rattus norvegicus, UniProt P19643).
T2 sequence (P19643 whole entry): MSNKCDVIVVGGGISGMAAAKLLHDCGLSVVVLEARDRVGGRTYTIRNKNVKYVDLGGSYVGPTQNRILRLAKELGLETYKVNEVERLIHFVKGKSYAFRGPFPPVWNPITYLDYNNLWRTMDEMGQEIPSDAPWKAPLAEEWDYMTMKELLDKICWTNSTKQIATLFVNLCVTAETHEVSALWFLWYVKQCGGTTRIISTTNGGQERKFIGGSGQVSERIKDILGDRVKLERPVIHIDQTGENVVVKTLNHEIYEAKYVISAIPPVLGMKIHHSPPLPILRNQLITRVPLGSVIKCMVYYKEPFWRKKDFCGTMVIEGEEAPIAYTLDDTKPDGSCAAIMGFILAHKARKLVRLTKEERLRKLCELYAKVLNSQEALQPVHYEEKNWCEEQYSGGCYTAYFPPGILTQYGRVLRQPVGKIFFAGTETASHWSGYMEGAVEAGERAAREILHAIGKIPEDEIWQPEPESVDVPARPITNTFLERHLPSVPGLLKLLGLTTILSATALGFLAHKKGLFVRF
Kind of assay: Displacement of [3H]-Ro 16-6491 from MAO-B receptor in rat cerebral cortex. Type of assay: tissue-based.

For assay [3], the system named is Rattus norvegicus. The assay can be described thus: Decrease in DOPAC level in Sprague-Dawley rat striatum at 100 umol/kg, sc measured after 1 hr compound administration. Type of assay: functional. The arrangement: scale not given: the % may be the effect or the level left. Put shortly:
(§1)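 Compounds were given to freely moving rats. Brain tissue was taken post-mortem, and striatal levels of each monoamine and its metabolites were quantified.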

Assay [4] relates to Rattus norvegicus. The assay can be described thus: Increase in 3-MT level in Sprague-Dawley rat striatum at 100 umol/kg, sc measured after 1 hr compound administration. In kind it is functional. Put shortly:
as §1

In assay [5] the test system is Rattus norvegicus. Kind of assay: Decrease in DOPAC level in Sprague-Dawley rat striatum at 5.3 umol/kg, sc measured after 1 hr compound administration. Type of assay: functional. Further details: scale not given: the % may be the effect or the level left. Put shortly:
as §1

For assay [6], the system named is Rattus norvegicus. Kind of assay: Decrease in DOPAC level in Sprague-Dawley rat striatum at 53 umol/kg, sc measured after 1 hr compound administration. In kind it is functional. Further details: scale not given: the % may be the effect or the level left. Put shortly:
as §1

Assay [7] concerns Rattus norvegicus. Kind of assay: Increase in 3-MT level in Sprague-Dawley rat striatum at 5.3 umol/kg, sc measured after 1 hr compound administration. In kind it is functional. Put shortly:
as §1

In assay [8] the test system is Rattus norvegicus. Kind of assay: Increase in 3-MT level in Sprague-Dawley rat striatum at 53 umol/kg, sc measured after 1 hr compound administration. In kind it is functional. Put shortly: as §1
The test system of assay [9] is Rattus norvegicus. The assay can be described thus: Decrease in DOPAC level in Sprague-Dawley rat brain at 50 umol/kg, sc measured by microdialysis. Type of assay: functional, organism-based.
Assay [10] has as its system Rattus norvegicus. Kind of assay: Increase in 3-MT level in Sprague-Dawley rat brain at 50 umol/kg, sc measured by microdialysis. Type of assay: functional, organism-based.
In assay [11] the test system is Rattus norvegicus. The assay can be described thus: Decrease in homovanillic acid level in Sprague-Dawley rat brain at 50 umol/kg, sc measured by microdialysis. In kind it is functional, organism-based.
Assay [12] relates to Rattus norvegicus. Kind of assay: Decrease in DOPAC level in Sprague-Dawley rat striatum at 37 umol/kg, sc measured after 1 hr compound administration. In kind it is functional. Further details: scale not given: the % may be the effect or the level left. Put shortly: (§2)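 Unrestrained rats were dosed, and post-mortem striatal brain tissue was then analysed. Each monoamine and its metabolites (DOPAC, 3-MT) were quantified in the tissue.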

The subject of assay [13] is Rattus norvegicus. Kind of assay: Increase in 3-MT level in Sprague-Dawley rat striatum at 37 umol/kg, sc measured after 1 hr compound administration. In kind it is functional. Put shortly: as §2

The source made the active and inactive calls. The calls are words filed in the database; no cut-off is given here.

Consider `CCCN1CCC(c2ccc(C#N)cc2)CC1`, for which the Ki in assay [1] is 93.3 µM; in assay [2], 589 µM. For the same molecule, the figures for the Activity in the assay with Rattus norvegicus [3] and with Rattus norvegicus [4] were 105% and 115%, respectively.
As to `CCCN1CCC(c2ccc(S(C)(=O)=O)cc2)CC1`, the Ki in [1] and in [2] was 589 µM in each case. The Activity in the assay on Rattus norvegicus [3] and in the assay on Rattus norvegicus [4] was 100% in each case.
In the case of `CCCN1CCC(c2ccc(N3CCOCC3)cc2)CC1`, the Ki is 1.2 µM in assay [1] and 12.9 µM in assay [2]. Further, the Activity came to 38% in the assay on Rattus norvegicus [3] and 160% in the assay with Rattus norvegicus [4].
Consider `CCCN1CCC(c2ccccc2)CC1`, for which affinity in [1] was put at a Ki of 9.77 µM. The Activity is 130% in the assay on Rattus norvegicus [3] and 100% in the assay on Rattus norvegicus [4].
Consider `C#CCN(C)[C@H](C)Cc1ccccc1` [SELEGILINE], for which the Activity in the assay on Rattus norvegicus [5] was determined as 83%; with Rattus norvegicus [6], 37%; in the assay with Rattus norvegicus [7], 110%; in the assay on Rattus norvegicus [8] it was 145%.
Turning to `CCCN1CCN(c2ccc(OS(=O)(=O)C(F)(F)F)cc2)CC1`, the inhibitory constant (Ki) in assay [1] is 17 µM; in [2], 0.0331 µM. Moreover, the Activity in the assay with Rattus norvegicus [3] came out at 121%; in the assay on Rattus norvegicus [4], 120%.
The matching figures for `CCCN1CCC(c2ccc(OC)cc2)CC1`: 0.24 µM, 219 µM, 22% and 260%.
For the molecule `CCCN1CCN(c2ccccc2)CC1`, the affinity in [1], expressed as Ki, was 46.8 µM. The results for the Activity in the assay on Rattus norvegicus [3] and in the assay with Rattus norvegicus [4] were 180% and 100%, respectively.
In the case of `CCCCOc1ccc(C2CCN(CCC)CC2)cc1`, the values for the Ki in assay [1] and in assay [2] were 0.372 µM and 1.58 µM, respectively. For the same molecule, the Activity with Rattus norvegicus [3] was found to be 40%; with Rattus norvegicus [4], 150%. Besides, the result with Rattus norvegicus [9], with Rattus norvegicus [10] and in the assay with Rattus norvegicus [11] was Active.
Turning to `CCCN1CCC(c2ccc(C(F)(F)F)cc2)CC1`, the inhibition constant Ki is 6.92 µM in assay [1] and 12.9 µM in assay [2]. Besides, the Activity in the assay with Rattus norvegicus [3] was determined as 86%; with Rattus norvegicus [4] it was 100%.
For the molecule `CCCN1CCC(c2ccc(Cl)cc2)CC1`, the Ki in assay [1] was 1.51 µM; in assay [2], 38 µM. The Activity in the assay with Rattus norvegicus [3] was determined as 68%; in the assay with Rattus norvegicus [4] it was 130%.
For `CCCN1CCN(c2ccc(OC)cc2)CC1`, the Ki was 1.41 µM in assay [1] and 589 µM in assay [2]. Besides, the Activity in the assay with Rattus norvegicus [3] is recorded as 71%; with Rattus norvegicus [4], 135%.
`O=C(NCCN1CCOCC1)c1ccc(Cl)cc1` [MOCLOBEMIDE] had a Ki in [2] of over 100 µM. In addition, the Activity in the assay with Rattus norvegicus [12] is listed as 18%; with Rattus norvegicus [13], 400%.

Source of the values: ChEMBL document CHEMBL2046356, “Synthesis and evaluation of a set of para-substituted 4-phenylpiperidines and 4-phenylpiperazines as monoamine oxidase (MAO) inhibitors” (J Med Chem, 2012).
